Source: ChEMBL document CHEMBL1149149, “Design, synthesis, and biological activity of 1,3-disubstituted ureas as potent inhibitors of the soluble epoxide hydrolase of increased water solubility” (J Med Chem, 2004)
≈ marks a conversion by molar mass, not a printed value.

Key:
[1] = Partition coefficient (logP); type: physicochemical; conditions: octanol/water
Procedure, shortened: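 Compound dissolved in buffer-saturated octanol, then mixed with octanol-saturated 0.1 M sodium phosphate buffer, pH 7.4. Shaken 24 h at 23 ± 1.5 °C and centrifuged 5 min at 200g. Each phase was quantified by LC-MS/MS, and log P was taken as log [octanol]/[water]. Triplicate analyses.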

[2] = molecular target: T1, Bifunctional epoxide hydrolase 2 (Homo sapiens, UniProt P34913); test: Tested for 50 % inhibitory concentration against human soluble epoxide hydrolase (sEH)
T1 sequence (P34913 whole entry): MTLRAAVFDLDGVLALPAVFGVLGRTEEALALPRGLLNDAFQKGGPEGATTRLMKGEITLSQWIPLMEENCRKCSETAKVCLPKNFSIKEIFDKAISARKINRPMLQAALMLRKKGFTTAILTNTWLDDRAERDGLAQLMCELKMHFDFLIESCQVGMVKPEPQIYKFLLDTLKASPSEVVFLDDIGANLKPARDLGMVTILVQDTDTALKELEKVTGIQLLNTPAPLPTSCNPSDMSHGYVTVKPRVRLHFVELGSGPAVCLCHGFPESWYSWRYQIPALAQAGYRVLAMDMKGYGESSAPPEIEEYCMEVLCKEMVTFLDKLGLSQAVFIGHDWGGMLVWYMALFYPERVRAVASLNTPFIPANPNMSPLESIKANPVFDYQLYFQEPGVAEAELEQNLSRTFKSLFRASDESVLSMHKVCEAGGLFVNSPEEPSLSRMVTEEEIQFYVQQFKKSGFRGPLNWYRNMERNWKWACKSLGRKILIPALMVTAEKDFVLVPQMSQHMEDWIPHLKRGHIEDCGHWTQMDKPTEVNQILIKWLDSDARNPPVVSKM
Procedure, shortened: (§1)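 Recombinant sEH was expressed in baculovirus and affinity-purified to at least 97% purity. Enzyme was preincubated with inhibitor for 5 min at 30 °C in 0.1 M sodium phosphate, pH 7.4, with 0.1 mg/mL BSA. Racemic 4-nitrophenyl-trans-2,3-epoxy-3-phenylpropyl carbonate was the substrate (40 µM). 4-Nitrophenolate was read at 405 nm for 1 min. Run in triplicate; IC50 from regression of at least five points.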

[3] = Solubility in sodium phosphate buffer (0.1 M, pH 7.4) at 25 degrees C was determined
[4] = molecular target: T2, Bifunctional epoxide hydrolase 2 (Mus musculus, UniProt P34914); test: Tested for 50 % inhibitory concentration against mouse soluble epoxide hydrolase (sEH); procedure, shortened: as §1
T2 sequence (P34914 whole entry): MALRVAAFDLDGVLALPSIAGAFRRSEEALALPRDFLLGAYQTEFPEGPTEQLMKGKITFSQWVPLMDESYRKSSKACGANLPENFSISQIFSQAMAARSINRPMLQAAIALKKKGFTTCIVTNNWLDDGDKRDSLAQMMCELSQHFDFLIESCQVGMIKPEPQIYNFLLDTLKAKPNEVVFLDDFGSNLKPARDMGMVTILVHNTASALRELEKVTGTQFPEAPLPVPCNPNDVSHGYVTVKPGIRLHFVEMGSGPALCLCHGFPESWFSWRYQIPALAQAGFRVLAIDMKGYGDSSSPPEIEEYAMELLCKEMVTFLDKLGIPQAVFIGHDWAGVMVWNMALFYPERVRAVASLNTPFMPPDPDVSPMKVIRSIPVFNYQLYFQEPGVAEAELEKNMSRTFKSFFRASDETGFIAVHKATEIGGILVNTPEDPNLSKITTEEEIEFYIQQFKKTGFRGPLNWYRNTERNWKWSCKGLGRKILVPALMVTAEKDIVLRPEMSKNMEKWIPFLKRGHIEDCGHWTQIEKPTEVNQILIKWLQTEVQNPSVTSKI

[5] = molecular target: T3, Bifunctional epoxide hydrolase 2 (Homo sapiens) (UniProt P34913); test: Tested for 90 % inhibitory concentration against human soluble epoxide hydrolase (sEH)
T3 sequence (whole entry): T1 sequence (P34913 whole entry)
Procedure, shortened: (§2)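 Recombinant sEH (human for line 1, mouse for line 2) expressed in baculovirus and affinity-purified to ≥97%. Enzyme was preincubated with inhibitor for 5 min at 30 °C in 0.1 M sodium phosphate, pH 7.4, with 0.1 mg/mL BSA. Racemic 4-nitrophenyl-trans-2,3-epoxy-3-phenylpropyl carbonate (40 µM) was then added, and 4-nitrophenolate was read at 405 nm for 1 min at 30 °C. Assays were run in triplicate.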

[6] = molecular target: T4, Bifunctional epoxide hydrolase 2 (Mus musculus) (UniProt P34914); test: Tested for 90 % inhibitory concentration against mouse soluble epoxide hydrolase (sEH); procedure, shortened: as §2
T4 sequence (whole entry): T2 sequence (P34914 whole entry)

Row | SMILES | IC50 [2] | IC50 [4] | IC90 [5] | IC90 [6] | further results
1 | O=C(O)CCCNC(=O)NC12CC3CC(CC(C3)C1)C2 | 37000 nM | 22000 nM |  |  | logP [1]: 0.14; solubility ([3]; sodium phosphate buffer): 7.06 µg/mL (≈ 25.2 µM)
2 | CCCCCCC(=O)NCCNC(=O)Nc1cccc(Cl)c1 | > 100000 nM |  |  |  | 
3 | CCCCCCC(O)CCCNC(=O)Nc1cccc(Cl)c1 (configuration not stated) | 3100 nM | 140 nM |  |  | 
4 | CCCCCCCCCCNC(=O)NC12CC3CC(CC(C3)C1)C2 |  |  |  |  | logP [1]: 5.25; solubility ([3]; sodium phosphate buffer): 0.62 µg/mL (≈ 1.85 µM)
5 | CCCCCNC(=O)NCCNC(=O)Nc1cccc(Cl)c1 | > 100000 nM |  |  |  | 
6 | CCOC(=O)CCCCCCCCCCOC(=O)CCCNC(=O)NC12CC3CC(CC(C3)C1)C2 |  |  | 1200 nM | 350 nM | 
7 | CCOC(=O)CCCCCCCOC(=O)CCCNC(=O)NC12CC3CC(CC(C3)C1)C2 |  |  | 720 nM | 160 nM | 
8 | CCOC(=O)c1ccc(COC(=O)CCCNC(=O)NC23CC4CC(CC(C4)C2)C3)cc1 | 100 nM | 50 nM |  |  | 
9 | CCOC(=O)/C=C/c1ccc(OC(=O)CCCNC(=O)NC23CC4CC(CC(C4)C2)C3)cc1 | 200 nM | 50 nM |  |  | 
10 | CCCCCCCCCCNC(=O)NC1CCCCC1 |  |  |  |  | logP [1]: 5.44; solubility ([3]; buffer): 0.44 µg/mL (≈ 1.56 µM)
11 | CCOC(=O)Cc1ccc(OC(=O)CCCNC(=O)NC23CC4CC(CC(C4)C2)C3)cc1 | 140 nM | 50 nM |  |  | 
12 | CCOC(=O)CCCCCCCCCCCOC(=O)CCCNC(=O)NC12CC3CC(CC(C3)C1)C2 |  |  | 1800 nM | 630 nM | 
13 | CCOC(=O)CCCCCCCCCOC(=O)CCCNC(=O)NC12CC3CC(CC(C3)C1)C2 |  |  | 680 nM | 260 nM | 
14 | CC(C)=CCCC(C)CCOC(=O)CCCNC(=O)NC12CC3CC(CC(C3)C1)C2 (configuration not stated) | 110 nM | 50 nM |  |  | 
15 | CCCCCOC(=O)NCCNC(=O)Nc1cccc(Cl)c1 | > 100000 nM |  |  |  | 
16 | CCCCCOC(=O)CCCNC(=O)NC12CC3CC(CC(C3)C1)C2 |  |  |  |  | solubility ([3]; sodium phosphate buffer): 1.69 µg/mL (≈ 4.82 µM)
17 | CCCCCOC(=O)CCCNC(=O)NC1CCCCC1 |  |  |  |  | logP [1]: 0.82; solubility [3]: 1.51 µg/mL (≈ 5.06 µM)

Continued, in another order:

Row | IC50 [2] | IC50 [4] | IC90 [5] | IC90 [6] | SMILES | further results
18 |  |  | 9000 nM | 630 nM | CCOC(=O)CCOC(=O)CCCNC(=O)NC12CC3CC(CC(C3)C1)C2 | 
19 |  |  | 1500 nM | 100 nM | CCOC(=O)CCCCOC(=O)CCCNC(=O)NC12CC3CC(CC(C3)C1)C2 | 
20 | 253000 nM | 90000 nM |  |  | O=C(NCCCCCO)NC1CCCCC1 | 
21 | > 500000 nM | > 500000 nM |  |  | O=C(O)CNC(=O)NC1CCCCC1 | 
22 |  |  | 5000 nM | 160 nM | CCOC(=O)CCCOC(=O)CCCNC(=O)NC12CC3CC(CC(C3)C1)C2 | 
23 | 6200 nM | 330 nM |  |  | COCCCNC(=O)NC1CCCCC1 | 
24 |  |  | 9000 nM | 110 nM | CCOC(=O)COC(=O)CCCNC(=O)NC12CC3CC(CC(C3)C1)C2 | 
25 | 1600 nM | 100 nM |  |  | COC(=O)CCCNC(=O)NC12CC3CC(CC(C3)C1)C2 | logP [1]: 0.18; solubility ([3]; sodium phosphate buffer): 1.6 µg/mL (≈ 5.43 µM)
26 | > 500000 nM | > 500000 nM |  |  | O=C(NCCCO)NC1CCCCC1 | 
